Source: ChEMBL document CHEMBL1145497, “A novel Giardia lamblia nitroreductase, GlNR1, interacts with nitazoxanide and other thiazolides” (Antimicrob Agents Chemother, 2007)
pKi: −log10 of the molar value. Activity calls are given as the source filed them. The rule behind the calls is not given here.

Key:
Giardia duodenalis = test: Inhibition of Giardia lamblia recombinant nitroreductase 1 (EAA43030.1) expressed in Escherichia coli at 5 uM
Procedure, shortened: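 Six-His-tagged recombinant enzyme expressed in E. coli (1 mM IPTG, 3.5 h) and Ni-column purified. Photometric NADH-oxidation assay in 50 mM Tris-Cl pH 7.0 with 25 μM dinitrotoluene substrate, 0.15 mM NADH final, and inhibitors at 5 μM against a DMSO control. After 5 min preincubation, A340 was read over 0–20 min. Activity came from the linear slope as μkat/g protein; triplicate, mean ± SE.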

Giardia intestinalis [1] = test: Reduction of ACT1 expression level in Giardia lamblia trophozoites at 25 uM after 3 hrs by RT-PCR assay; assay type: functional, organism-based; conditions: Giardia duodenalis
Procedure, shortened: (§1)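 G. lamblia WB clone C6 trophozoites grown anaerobically in modified TYI-S-33 to near confluence, exposed to compound at 25 μM (DMSO control) for 3 h, then harvested. RNA extracted with DNase I digestion; transcript levels of GlNR1, GlGDH1 and GlACT1 quantified by real-time RT-PCR.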

Giardia intestinalis [2] = test: Reduction of nitroreductase 1 expression level in Giardia lamblia trophozoites at 25 uM after 3 hrs by RT-PCR assay; assay type: functional, organism-based; conditions: Giardia duodenalis; procedure, shortened: as §1
Giardia intestinalis [3] = test: Growth inhibition of Giardia lamblia; assay type: functional, organism-based; conditions: Giardia duodenalis
Giardia intestinalis [4] = test: Reduction of GDH expression level in Giardia lamblia trophozoites at 25 uM after 3 hrs by RT-PCR assay; assay type: functional, organism-based; conditions: Giardia duodenalis; procedure, shortened: as §1
[5] = Inhibition of Giardia lamblia recombinant nitroreductase 1 (EAA43030.1) expressed in Escherichia coli; set-up: species or system Giardia duodenalis
Procedure, shortened: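 His6-tagged recombinant GlNR1 from IPTG-induced E. coli, Ni-column purified. Photometric NADH oxidation assay in 50 mM Tris-Cl pH 7.0 with dinitrotoluene substrate, 0.15 mM NADH final, 5 min preincubation, A340 read over 0–20 min.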

Row | SMILES | Activity (Giardia duodenalis) | inhibition (Giardia duodenalis) [%] | Activity (Giardia intestinalis [1]) | Activity (Giardia intestinalis [2]) | Activity (Giardia intestinalis [3]) | Activity (Giardia intestinalis [4]) | pKi [5]
1 | Cc1ncc([N+](=O)[O-])n1CCO | inactive | – | – | – | – | – | –
2 | CC(=O)Oc1ccccc1C(=O)Nc1ncc([N+](=O)[O-])s1 [NITAZOXANIDE] | – | > 75 | Active | Active | Active | Active | 6.52
3 | CC(=O)Oc1c(C)cccc1C(=O)Nc1ncc([N+](=O)[O-])s1 | – | > 75 | – | – | Active | – | –
4 | COc1cccc(C(=O)Nc2ncc([N+](=O)[O-])s2)c1O | – | > 75 | – | – | Active | – | –
5 | O=C(Nc1ncc([N+](=O)[O-])s1)c1ccccc1O | – | > 75 | – | – | Active | – | –
